Experimental data taken from ChEMBL document CHEMBL4689842, “EUbOPEN Chemogenomics Library wave 1” (2021).

System: U2OS
Experiment: Multiplex assay against U2OS
Type: toxicity, cell-based
Conditions: human
Method in brief: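 Per cents of healthy-nucleus cells form the tubulin, mitochondrial-mass and membrane-permeability phenotype values. Live cells were stained at seeding with Hoechst33342, BioTracker Green Microtubule Cytoskeleton Dye, MitoTracker Red and Annexin V Alexa Fluor 680. After compound addition they were imaged on a CQ1 microscope at 37°C and 5% CO2, and CellPathfinder machine-learning gating split them into Hoechst high-intensity objects or normal cells, normal cells into healthy, pyknosed or fragmented nuclei, and pyknosed cells into mitotic or apoptotic.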

[1] = 12 h, 0 µM, compound concentration 0 uM, replicate 1
[2] = 12 h, 0 µM, compound concentration 0 uM, replicate 2
[3] = 12 h, 1 µM, compound concentration 1 uM, replicate 1
[4] = 12 h, 1 µM, compound concentration 1 uM, replicate 2
[5] = 24 h, 0 µM, compound concentration 0 uM, replicate 1
[6] = 24 h, 0 µM, compound concentration 0 uM, replicate 2
[7] = 24 h, 1 µM, compound concentration 1 uM, replicate 1
[8] = 24 h, 1 µM, compound concentration 1 uM, replicate 2
[9] = 12 h, 10 µM, compound concentration 10 uM, replicate 1
[10] = 12 h, 10 µM, compound concentration 10 uM, replicate 2
[11] = 24 h, 10 µM, compound concentration 10 uM, replicate 1
[12] = 24 h, 10 µM, compound concentration 10 uM, replicate 2
[13] = 48 h, 1 µM, compound concentration 1 uM, replicate 1
[14] = 48 h, 1 µM, compound concentration 1 uM, replicate 2
[15] = 48 h, 10 µM, compound concentration 10 uM, replicate 1
[16] = 48 h, 10 µM, compound concentration 10 uM, replicate 2

## CCNc1cc(N[C@H]2CC[C@H](O)CC2)nc(Nc2ccc3c(ccn3Cc3ccccc3)c2)n1
[1]
  Population Apoptotic (%): 37%
  Population Fragmented Nuclei (%): 14%
  Population Healthy Nuclei (%): 59%
  Population Hoechst High Intensity Objects (%): 6%
  Population Membrane Permeable-Phenotype (%): 39%
  Population Mitochondria Different-Phenotype (%): 98%
  Population Mitotic Cells (%): 62%
  Population Normal (%): 93%
  Population Pyknosed Nuclei (%): 25%
  Population Tubulin-Different-Phenotype (%): 100%
  Total Cell Count: 243
[2]
  Population Apoptotic (%): 62%
  Population Fragmented Nuclei (%): 20%
  Population Healthy Nuclei (%): 57%
  Population Hoechst High Intensity Objects (%): 7%
  Population Membrane Permeable-Phenotype (%): 69%
  Population Mitochondria Different-Phenotype (%): 100%
  Population Mitotic Cells (%): 37%
  Population Normal (%): 92%
  Population Pyknosed Nuclei (%): 22%
  Total Cell Count: 117
[3]
  Population Apoptotic (%): 64%
  Population Fragmented Nuclei (%): 4%
  Population Healthy Nuclei (%): 81%
  Population Hoechst High Intensity Objects (%): 1%
  Population Membrane Permeable-Phenotype (%): 33%
  Population Mitochondria Different-Phenotype (%): 30%
  Population Mitotic Cells (%): 35%
  Population Normal (%): 98%
  Population Pyknosed Nuclei (%): 13%
  Population Tubulin-Different-Phenotype (%): 88%
  Total Cell Count: 129
[4]
  Population Apoptotic (%): 42%
  Population Fragmented Nuclei (%): 11%
  Population Healthy Nuclei (%): 75%
  Population Hoechst High Intensity Objects (%): 11%
  Population Membrane Permeable-Phenotype (%): 18%
  Population Mitochondria Different-Phenotype (%): 55%
  Population Mitotic Cells (%): 57%
  Population Normal (%): 88%
  Population Tubulin-Different-Phenotype (%): 76%
  Total Cell Count: 120
[5]
  Population Apoptotic (%): 65%
  Population Fragmented Nuclei (%): 14%
  Population Healthy Nuclei (%): 46%
  Population Hoechst High Intensity Objects (%): 4%
  Population Membrane Permeable-Phenotype (%): 83%
  Population Mitotic Cells (%): 34%
  Population Normal (%): 95%
  Population Pyknosed Nuclei (%): 39%
  Population Tubulin-Different-Phenotype (%): 99%
  Total Cell Count: 273
[6]
  Population Apoptotic (%): 71%
  Population Fragmented Nuclei (%): 23%
  Population Healthy Nuclei (%): 47%
  Population Hoechst High Intensity Objects (%): 10%
  Population Membrane Permeable-Phenotype (%): 92%
  Population Mitochondria Different-Phenotype (%): 100%
  Population Mitotic Cells (%): 28%
  Population Normal (%): 89%
  Population Pyknosed Nuclei (%): 29%
  Population Tubulin-Different-Phenotype (%): 100%
  Total Cell Count: 121
[7]
  Population Apoptotic (%): 33%
  Population Fragmented Nuclei (%): 9%
  Population Healthy Nuclei (%): 77%
  Population Hoechst High Intensity Objects (%): 2%
  Population Membrane Permeable-Phenotype (%): 22%
  Population Mitochondria Different-Phenotype (%): 42%
  Population Mitotic Cells (%): 66%
  Population Normal (%): 97%
  Population Pyknosed Nuclei (%): 12%
  Population Tubulin-Different-Phenotype (%): 69%
  Total Cell Count: 167
[8]
  Population Apoptotic (%): 70%
  Population Fragmented Nuclei (%): 14%
  Population Healthy Nuclei (%): 71%
  Population Hoechst High Intensity Objects (%): 9%
  Population Membrane Permeable-Phenotype (%): 23%
  Population Mitochondria Different-Phenotype (%): 53%
  Population Mitotic Cells (%): 29%
  Population Normal (%): 90%
  Population Pyknosed Nuclei (%): 14%
  Population Tubulin-Different-Phenotype (%): 65%
  Total Cell Count: 132

## O=C(Nc1ccc(-c2ccnc(Nc3ccc(N4CCOCC4)cc3)n2)cc1)[C@@H]1CCCN1
[3]
  Population Apoptotic (%): 45%
  Population Fragmented Nuclei (%): 11%
  Population Healthy Nuclei (%): 76%
  Population Hoechst High Intensity Objects (%): 3%
  Population Membrane Permeable-Phenotype (%): 6%
  Population Mitochondria Different-Phenotype (%): 10%
  Population Mitotic Cells (%): 55%
  Population Normal (%): 96%
  Population Pyknosed Nuclei (%): 11%
  Population Tubulin-Different-Phenotype (%): 16%
  Total Cell Count: 100
[4]
  Population Apoptotic (%): 33%
  Population Fragmented Nuclei (%): 13%
  Population Hoechst High Intensity Objects (%): 7%
  Population Membrane Permeable-Phenotype (%): 4%
  Population Mitotic Cells (%): 66%
  Population Normal (%): 92%
  Population Pyknosed Nuclei (%): 10%
  Population Tubulin-Different-Phenotype (%): 10%
  Total Cell Count: 65
[9]
  Population Apoptotic (%): 62%
  Population Fragmented Nuclei (%): 13%
  Population Healthy Nuclei (%): 66%
  Population Hoechst High Intensity Objects (%): 7%
  Population Membrane Permeable-Phenotype (%): 12%
  Population Mitochondria Different-Phenotype (%): 74%
  Population Mitotic Cells (%): 37%
  Population Normal (%): 92%
  Population Pyknosed Nuclei (%): 20%
  Population Tubulin-Different-Phenotype (%): 97%
  Total Cell Count: 176
[10]
  Population Apoptotic (%): 77%
  Population Fragmented Nuclei (%): 7%
  Population Healthy Nuclei (%): 77%
  Population Hoechst High Intensity Objects (%): 5%
  Population Membrane Permeable-Phenotype (%): 8%
  Population Mitochondria Different-Phenotype (%): 28%
  Population Mitotic Cells (%): 22%
  Population Normal (%): 94%
  Population Pyknosed Nuclei (%): 14%
  Population Tubulin-Different-Phenotype (%): 44%
  Total Cell Count: 65
[7]
  Population Apoptotic (%): 41%
  Population Fragmented Nuclei (%): 8%
  Population Healthy Nuclei (%): 76%
  Population Hoechst High Intensity Objects (%): 3%
  Population Membrane Permeable-Phenotype (%): 7%
  Population Mitochondria Different-Phenotype (%): 9%
  Population Mitotic Cells (%): 58%
  Population Normal (%): 96%
  Population Pyknosed Nuclei (%): 15%
  Population Tubulin-Different-Phenotype (%): 10%
  Total Cell Count: 90
[8]
  Population Apoptotic (%): 60%
  Population Fragmented Nuclei (%): 7%
  Population Healthy Nuclei (%): 85%
  Population Hoechst High Intensity Objects (%): 6%
  Population Membrane Permeable-Phenotype (%): 3%
  Population Mitochondria Different-Phenotype (%): 19%
  Population Mitotic Cells (%): 40%
  Population Normal (%): 93%
  Population Pyknosed Nuclei (%): 7%
  Total Cell Count: 63
[11]
  Population Apoptotic (%): 60%
  Population Fragmented Nuclei (%): 12%
  Population Healthy Nuclei (%): 65%
  Population Hoechst High Intensity Objects (%): 7%
  Population Membrane Permeable-Phenotype (%): 17%
  Population Mitochondria Different-Phenotype (%): 80%
  Population Mitotic Cells (%): 39%
  Population Normal (%): 92%
  Population Pyknosed Nuclei (%): 21%
  Population Tubulin-Different-Phenotype (%): 97%
  Total Cell Count: 198
[12]
  Population Apoptotic (%): 58%
  Population Fragmented Nuclei (%): 18%
  Population Healthy Nuclei (%): 64%
  Population Hoechst High Intensity Objects (%): 1%
  Population Membrane Permeable-Phenotype (%): 13%
  Population Mitochondria Different-Phenotype (%): 17%
  Population Mitotic Cells (%): 41%
  Population Normal (%): 98%
  Population Pyknosed Nuclei (%): 17%
  Population Tubulin-Different-Phenotype (%): 22%
  Total Cell Count: 72
[13]
  Population Apoptotic (%): 36%
  Population Fragmented Nuclei (%): 5%
  Population Hoechst High Intensity Objects (%): 1%
  Population Membrane Permeable-Phenotype (%): 4%
  Population Mitochondria Different-Phenotype (%): 8%
  Population Mitotic Cells (%): 63%
  Population Normal (%): 98%
  Population Pyknosed Nuclei (%): 13%
  Population Tubulin-Different-Phenotype (%): 13%
  Total Cell Count: 94
[14]
  Population Apoptotic (%): 0%
  Population Fragmented Nuclei (%): 10%
  Population Healthy Nuclei (%): 80%
  Population Hoechst High Intensity Objects (%): 5%
  Population Membrane Permeable-Phenotype (%): 5%
  Population Mitochondria Different-Phenotype (%): 12%
  Population Mitotic Cells (%): 100%
  Population Normal (%): 94%
  Population Pyknosed Nuclei (%): 9%
  Population Tubulin-Different-Phenotype (%): 16%
  Total Cell Count: 61
[15]
  Population Apoptotic (%): 67%
  Population Fragmented Nuclei (%): 24%
  Population Healthy Nuclei (%): 48%
  Population Hoechst High Intensity Objects (%): 6%
  Population Membrane Permeable-Phenotype (%): 18%
  Population Mitochondria Different-Phenotype (%): 53%
  Population Mitotic Cells (%): 32%
  Population Normal (%): 93%
  Population Pyknosed Nuclei (%): 26%
  Population Tubulin-Different-Phenotype (%): 86%
  Total Cell Count: 289
[16]
  Population Apoptotic (%): 60%
  Population Fragmented Nuclei (%): 9%
  Population Healthy Nuclei (%): 70%
  Population Hoechst High Intensity Objects (%): 8%
  Population Membrane Permeable-Phenotype (%): 28%
  Population Mitochondria Different-Phenotype (%): 32%
  Population Mitotic Cells (%): 40%
  Population Normal (%): 91%
  Population Pyknosed Nuclei (%): 20%
  Population Tubulin-Different-Phenotype (%): 23%
  Total Cell Count: 125
